The results in this text go back to the RNAGym collection of RNA variant scans (doi:10.1002/anie.201605470).

B1: Osa-1-4 twister ribozyme (parent)
chain: CCGCCUAACACUGCCAAUGCCGGUCCCAAGCCCGGAUAAAAGUGGAGGGGGCGG

The variants in this data set derive from B1. In words: self-cleavage, relative activity (ratio to wild type); higher = more cleavage; co-transcriptional. The method in brief:
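A DNA template encoding a 54-nucleotide twister ribozyme from Oryza sativa was made so that each of the 48 positions downstream of the cleavage site carried 97 % wild-type base and 1 % of each other base. Transcription in vitro ran for 2 h at 37 °C, during which the ribozyme could cleave itself. Reverse transcription used a template-switching oligonucleotide, and the products were PCR-amplified and deep-sequenced. Each read was scored as cleaved or uncleaved by whether upstream sequence was present, and relative activity is the fraction cleaved normalised to wild type.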
Turning to CCGCCUAACACUGCCAAUGCCGUUCCCAAGCCCGGAUAAAAGUGGAGGGGGCAG [G23U G53A], the self-cleavage is 0.06.
In the case of CCGCCUAACACUGCCAAUGCCGUUCCCAAGCCCGGAUAAAAGUGGAGGGGGCCG [G23U G53C], the self-cleavage was 0.03.
The same measure for CCGCCUAACACUGCCAAUGCCGUUCCCAAGCCCGGAUAAAAGUGGAGGGGGCUG [G23U G53U]: 0.06.
On to CCGCCUAACACUGCCAAUGCCGCUCCCAAGCCCGGAGAAAAGUGGAGGGGGCGG [G23C U37G], for which the self-cleavage worked out at 0.05.
Then CCGCCUAACACUGCCAAUGCCGCUCCCAAGCCCGGACAAAAGUGGAGGGGGCGG [G23C U37C], with 0.07; and CCGCCUAACACUGCCAAUGCCGCUCCCAAGCCCGGAAAAAAGUGGAGGGGGCGG [G23C U37A], with 0.04; and CCGCCUAACACUGCCAAUGCCGGGCCCAAGCCCGGACAAAAGUGGAGGGGGCGG [U24G U37C], with 0.02.
Then CCGCCUAACACUGCCAAUGCCGGGCCCAAGCCCGGAAAAAAGUGGAGGGGGCGG [U24G U37A], with 0.04; and CCGCCUAACACUGCCAAUGCCGGGCCCAAGCCCGGAGAAAAGUGGAGGGGGCGG [U24G U37G], with 0.04; and CCGCCUAACACUGCCAAUGCCGUUCCCAAACCCGGAUAAAAGUGGAGGGGGCGG [G23U G30A], with 0.02.
Then CCGCCUAACACUGCCAAUGCCGUUCCCAACCCCGGAUAAAAGUGGAGGGGGCGG [G23U G30C], with 0.03.
For CCGCCUAACACUGCCAAUGCCGUUCCCAAUCCCGGAUAAAAGUGGAGGGGGCGG [G23U G30U], the self-cleavage worked out at 0.02.
Then CCGCCUAACACUGCCAAUGCCGUUCCCAAGCCCGGAUAAAAGAGGAGGGGGCGG [G23U U43A], with 0.04.
Then CCGCCUAACACUGCCAAUGCCGUUCCCAAGCCCGGAUAAAAGCGGAGGGGGCGG [G23U U43C], with 0.04.
Then CCGCCUAACACUGCCAAUGCCGUUCCCAAGCCCGGAUAAAAGGGGAGGGGGCGG [G23U U43G], with 0.07.
For the variant CCGCCUAACACUGCCAAUGCCGUUCCCAAGCCCGGAUAAAAGUGGAGGGAGCGG [G23U G50A], the self-cleavage stood at 0.05.
Take CCGCCUAACACUGCCAAUGCCGUUCCCAAGCCCGGAUAAAAGUGGAGGGUGCGG [G23U G50U]: the self-cleavage was 0.06.
The same measure for CCGCCUAACACUGCCAAUGCCGUUCCCAAGCCCGGAUAAAAGUGGAGGGCGCGG [G23U G50C]: 0.05; for CCGCCUAACACUGCCAAUGCCGUUCCCAAGCCCGGAAAAAAGUGGAGGGGGCGG [G23U U37A]: 0.14.
Then CCGCCUAACACUGCCAAUGCCGUUCCCAAGCCCGGAGAAAAGUGGAGGGGGCGG [G23U U37G], with 0.19; and CCGCCUAACACUGCCAAUGCCGUUCCCAAGCCCGGACAAAAGUGGAGGGGGCGG [G23U U37C], with 0.16.
The same measure for CCGCCUAACACUGCCAAUGCCGGGCCCAAGCCCGGAUAAAAGAGGAGGGGGCGG [U24G U43A]: 0.03.
On to CCGCCUAACACUGCCAAUGCCGUUCCCAAGCCCGAAUAAAAGUGGAGGGGGCGG [G23U G35A], for which the self-cleavage came out at 0.04.
Then CCGCCUAACACUGCCAAUGCCGUUCCCAAGCCCGCAUAAAAGUGGAGGGGGCGG [G23U G35C], with 0.05.
In the case of CCGCCUAACACUGCCAAUGCCGUUCCCAAGCCCGUAUAAAAGUGGAGGGGGCGG [G23U G35U], the self-cleavage worked out at 0.05.
For CCGCCUAACACUGCCAAUGCCGGCCCCAAGCCCGGAUAAAAGUGGAGGGGGCGG [U24C], the self-cleavage was 0.53.
The same measure for CCGCCUAACACUGCCAAUGCCGGACCCAAGCCCGGAUAAAAGUGGAGGGGGCGG [U24A]: 0.42; for CCGCCUAACACUGCCAAUGCCGGGCCCAAGCCCGGAUAAAAGUGGAGGGGGCGG [U24G]: 0.03.
For CCGCCUAACACUGCCAAUGCCGUUCCCAAGCCCUGAUAAAAGUGGAGGGGGCGG [G23U G34U], the self-cleavage was 0.05.
Then CCGCCUAACACUGCCAAUGCCGUUCCCAAGCCCAGAUAAAAGUGGAGGGGGCGG [G23U G34A], with 0.04; and CCGCCUAACACUGCCAAUGCCGUUCCCAAGCCCCGAUAAAAGUGGAGGGGGCGG [G23U G34C], with 0.04.
As for CCGCCUAACACUGCCAAUGCCGUUCCCAAGCCCGGAUAAAAGUGGAGGGGGCGG [G23U], the self-cleavage was found to be 0.18.
Then CCGCCUAACACUGCCAAUGCCGUUCCCAAGCCCGGAUAAAAGUUGAGGGGGCGG [G23U G44U], with 0.06.
Then CCGCCUAACACUGCCAAUGCCGUUCCCAAGCCCGGAUAAAAGUAGAGGGGGCGG [G23U G44A], with 0.04; and CCGCCUAACACUGCCAAUGCCGUUCCCAAGCCCGGAUAAAAGUCGAGGGGGCGG [G23U G44C], with 0.05.
The same measure for CCGCCUAACACUGCCAAUGCCGUUCCCAAGCCCGGAUAAAAGUGGACGGGGCGG [G23U G47C]: 0.03.
As for CCGCCUAACACUGCCAAUGCCGUUCCCAAGCCCGGAUAAAAGUGGAAGGGGCGG [G23U G47A], the self-cleavage was 0.03.
The same measure for CCGCCUAACACUGCCAAUGCCGUUCCCAAGCCCGGAUAAAAGUGGAUGGGGCGG [G23U G47U]: 0.04; for CCGCCUAACACUGCCAAUGCCGCUCCCAAGCCCGGAUAAAAGUGGAGGGGGCGC [G23C G54C]: 0.05.
The same measure for CCGCCUAACACUGCCAAUGCCGCUCCCAAGCCCGGAUAAAAGUGGAGGGGGCGA [G23C G54A]: 0.06.
The same measure for CCGCCUAACACUGCCAAUGCCGCUCCCAAGCCCGGAUAAAAGUGGAGGGGGCGU [G23C G54U]: 0.06; for CCGCCUAACACAGCCAAUGCCGUUCCCAAGCCCGGAUAAAAGUGGAGGGGGCGG [G23U U12A]: 0.05.
As for CCGCCUAACACGGCCAAUGCCGUUCCCAAGCCCGGAUAAAAGUGGAGGGGGCGG [G23U U12G], the self-cleavage stood at 0.05.
For the variant CCGCCUAACACCGCCAAUGCCGUUCCCAAGCCCGGAUAAAAGUGGAGGGGGCGG [G23U U12C], the self-cleavage stood at 0.04.
Regarding CCGCCUAACACUGCCAACGCCGUUCCCAAGCCCGGAUAAAAGUGGAGGGGGCGG [G23U U18C], the self-cleavage was determined as 0.1.
The same measure for CCGCCUAACACUGCCAAGGCCGUUCCCAAGCCCGGAUAAAAGUGGAGGGGGCGG [G23U U18G]: 0.14; for CCGCCUAACACUGCCAAAGCCGUUCCCAAGCCCGGAUAAAAGUGGAGGGGGCGG [G23U U18A]: 0.1.
The same measure for CCGCCUAACACAGCCAAUGCCGCUCCCAAGCCCGGAUAAAAGUGGAGGGGGCGG [G23C U12A]: 0.04.
